Values without a mark were called inactive.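 The calls were made as follows, unless noted: active = growth inhibition above 25% in both replicates, a cutoff set 3 SD above the mean; inconclusive = above 25% in only one replicate; inactive = the rest.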

The nature of one assay: 384-well plate pilot, post-Golgi transport modulator project, inhibition of yeast transport mutant growth (AID 636; in the data active = inhibition above about 31%). As to conditions: absorbance 615 nm, about 18 h, active compounds read high.
As to `CC[C@@H]1C(=O)OC[C@@H]1Cc1cncn1C`, the inhibition (commonly the relative decrease from the control value, in per cent) is -3.12%.
As to `CSc1nnc2c3ccccc3n(Cc3ccccc3)c2n1`, the inhibition is -2.37%.
With `O=S(=O)(Cc1ccc(Cl)cc1)Nc1ccc2c(c1)OCO2`, the inhibition is -0.53%.
As to `O=C(CSc1nnnn1-c1ccccc1)Nc1nsc(-c2ccc(Cl)cc2)n1`, the inhibition was 0.39%.
With `Cc1csc(NC(=O)c2sc3nc(-c4cccs4)ccc3c2N)n1`, the inhibition was 0%.

The next assay in a line: growth suppression of yeast trafficking mutant, preliminary HTS, modulators of trafficking downstream of Golgi apparatus project, 1536-format plate, OD 615 nm (AID 637; in the data active = inhibition above about 30%). As to conditions: yeast transport mutant growth, absorbance 615 nm, 18 h; active compounds read high.
Consider `CC[C@@H]1C(=O)OC[C@@H]1Cc1cncn1C`, for which the inhibition was -5.5%.
Regarding `CSc1nnc2c3ccccc3n(Cc3ccccc3)c2n1`, the inhibition was 2.54%.
Turning to `O=S(=O)(Cc1ccc(Cl)cc1)Nc1ccc2c(c1)OCO2`, the inhibition is 4.29%.
Consider `O=C(CSc1nnnn1-c1ccccc1)Nc1nsc(-c2ccc(Cl)cc2)n1`, for which the inhibition was 3.33%.
For `Cc1csc(NC(=O)c2sc3nc(-c4cccs4)ccc3c2N)n1`, the inhibition was -6.35%.

A short description of the next assay: OD615 S. cerevisiae growth inhibition, permissive medium, pilot counter-assay, permissive growth control for S. cerevisiae lifespan shortening project (AID 705). As to conditions: OD615, 24 h, at 10 µM, active compounds read high. In short, it runs like this:
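System: engineered DeaD yeast; Medium: permissive raffinose/galactose medium; Compound dosing: 10 µM single dose, 0.25% DMSO; Incubation: 4 h cell pre-growth, 24 h exposure at 30 °C; Technique: OD at 615 nm; Evaluation: growth inhibition from lowered OD615 after 24 h.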
As to `Brc1ccc(Oc2nnnn2-c2ccccc2)cc1`, the growth inhibition is -5.57%.
In the case of `CCC(C)(C(=O)NC1CCCC1)N(C(=O)CNC(C)=O)c1ccc(C)cc1` (centres undefined), the growth inhibition was -1.46%.
Same read-out and setting: the result for `Cn1c(SCc2ccccc2Cl)nnc1-c1cnccn1` reads -2.59%.
Regarding `O=c1c2ccccc2nc(N2CCN(c3ccccc3)CC2)n1Cc1ccccc1`, the growth inhibition is -18.7%.
For the compound `COc1cc(OC)c(NC(=O)CS(=O)(=O)Cc2nc(-c3ccc(C)cc3)oc2C)cc1Cl`, the growth inhibition is -22.6%.
`Clc1ccc(Cc2nnc(-c3cccs3)o2)cc1`: the growth inhibition is -0.04%.
The same measure, in the same setting: the result for `CCOC(=O)c1ccc(NC(=O)c2cc3ccccc3o2)cc1` reads -5.56%; that for `C=CCNc1ncnc2c1cnn2-c1ccc(Cl)cc1`, -2.23%; that for `O=C1C2CCCN2C(c2ccc(F)cc2)N1c1ccc(Cl)cc1` (centres undefined), -13%.
In the case of `CCOc1ccc(NC(=O)C2CSC(c3ccncc3)=N2)cc1` (centres undefined), the growth inhibition was -3.44%.
With `O=C(NCc1ccc2c(c1)OCO2)c1nnc(Cc2ccc(F)cc2)o1`, the growth inhibition was -1.76%.
On to `CCCc1nnc(NC(=O)c2ccncc2)s1`, for which the growth inhibition is -5.46%.
In the case of `COC(=O)c1ccc2c(c1)N(Cc1ccccc1F)C(=O)c1ccccc1S2=O` (centres undefined), the growth inhibition is -13.9%.
Regarding `CCOc1ccccc1C(=O)Nc1ccc2nc(N3CCN(c4ncccn4)CC3)cc(C)c2c1`, the growth inhibition was 5.8%.
On to `C(#Cc1ccccc1)CN1CCN(c2ccccn2)CC1`, for which the growth inhibition is -7.33%.
Still for that read-out and setting: with `CC1CCN(c2nc3c(c(=O)[nH]c(=O)n3C)n2CCCc2ccccc2)CC1` the figure was -15.8%; with `CCOc1ccc(-c2nc(CSCC(=O)N3CCN(c4cccc(OC)c4)CC3)c(C)o2)cc1`, 5.25%; with `CCOC(=O)c1ccccc1NC1c2ccccc2C(=O)N1c1ccc(C)cn1` (centres undefined), -11.3%.
With `COc1ccc(N2CCN(C(=O)CCS(=O)(=O)c3cccc4nsnc34)CC2)cc1`, the growth inhibition was -9.09%.
Turning to `Cc1ccc(-c2nn(-c3ccccc3)cc2C2SCC(=O)N2Cc2ccccc2)o1` (centres undefined), the growth inhibition was -17.1%.
Still for that read-out and setting: with `CCC(Sc1nc2c(cnn2-c2ccccc2)c(=O)[nH]1)C(=O)OC` (centres undefined) the figure was -17.3%; with `COc1ccc(-c2nc(CS(=O)CC(=O)NCc3ccc4c(c3)OCO4)c(C)o2)cc1` (centres undefined), 4.12%; with `COc1cccc(CSc2nc3sc(C)c(C)c3c(=O)n2Cc2ccco2)c1`, 6.35%.
Consider `Cc1noc(/C=C/NCc2cccnc2)c1S(=O)(=O)N(C)CC(=O)N1CCc2ccccc21`, for which the growth inhibition was -10.2%.
As for `COc1ccccc1N1CCN(C(=O)c2cc3c(-c4ccc(Cl)cc4)nn(C)c3s2)CC1`, the growth inhibition was -1.53%.
On to `O=C(O)c1ccc(CSc2nnc(COc3ccc(Cl)cc3Cl)o2)cc1`, for which the growth inhibition is 10.6%.
In the case of `N#CCCN1CCN(C(=S)c2ccc(-c3cccc(Cl)c3)o2)CC1`, the growth inhibition was -12.9%.
`Oc1ccccc1C(=S)N1CCCCC1`: the growth inhibition is 8.11%.
With `Cc1ccc(-c2nc(CS(=O)CC(=O)NCc3ccc(Cl)cc3)c(C)o2)cc1` (centres undefined), the growth inhibition was 1.44%.
As for `COc1ccc(-c2noc(-c3cc(C)cc(C)c3)n2)cc1OC`, the growth inhibition is -16.5%.
On the same count and under the same terms, with `Cc1ccc(C)c(C(=O)Nc2c(C(N)=O)oc3ccccc23)c1` the figure was -5.56%.
The same measure, in the same setting: the result for `Clc1ccccc1-c1nnc2sc(-c3ccncc3)nn12` reads -1.33%.

Another assay is described as follows: Restrictive medium S. cerevisiae growth inhibition, OD615, pilot screen of yeast lifespan reduction project, restrictive growth control (AID 706;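 active = growth inhibition above a set limit, 3 SD over mean compound inhibition, in both replicates, cut at about 43% in these data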;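 also: modified DeaD lifespan yeast strain shifted to restrictive glucose medium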). Conditions: OD615, 48 h, at 10 µM, active compounds read high. In short, it runs like this:
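Material: modified S. cerevisiae; buffer or medium: CSMM-D glucose medium; doses: one concentration, 10 µM final, 0.25% DMSO; incubation: 48 h compound exposure at 30 °C; detection: optical density at 615 nm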
Take `Brc1ccc(Oc2nnnn2-c2ccccc2)cc1`: the growth inhibition was -3.68%.
Take `CCC(C)(C(=O)NC1CCCC1)N(C(=O)CNC(C)=O)c1ccc(C)cc1` (centres undefined): the growth inhibition was -5.89%.
Consider `Cn1c(SCc2ccccc2Cl)nnc1-c1cnccn1`, for which the growth inhibition is -7.88%.
Still for that read-out and setting: with `O=c1c2ccccc2nc(N2CCN(c3ccccc3)CC2)n1Cc1ccccc1` the figure was -8.96%; with `COc1cc(OC)c(NC(=O)CS(=O)(=O)Cc2nc(-c3ccc(C)cc3)oc2C)cc1Cl`, -17%.
The same measure, in the same setting: the result for `Clc1ccc(Cc2nnc(-c3cccs3)o2)cc1` reads 5.1%; that for `CCOC(=O)c1ccc(NC(=O)c2cc3ccccc3o2)cc1`, -8.95%; that for `C=CCNc1ncnc2c1cnn2-c1ccc(Cl)cc1`, 1.64%.
As for `O=C1C2CCCN2C(c2ccc(F)cc2)N1c1ccc(Cl)cc1` (centres undefined), the growth inhibition was -0.82%.
As for `CCOc1ccc(NC(=O)C2CSC(c3ccncc3)=N2)cc1` (centres undefined), the growth inhibition is 29.4%.
On the same count and under the same terms, with `O=C(NCc1ccc2c(c1)OCO2)c1nnc(Cc2ccc(F)cc2)o1` the figure was 9.91%.
Turning to `CCCc1nnc(NC(=O)c2ccncc2)s1`, the growth inhibition is -3.19%.
As for `COC(=O)c1ccc2c(c1)N(Cc1ccccc1F)C(=O)c1ccccc1S2=O` (centres undefined), the growth inhibition was -2.4%.
Turning to `CCOc1ccccc1C(=O)Nc1ccc2nc(N3CCN(c4ncccn4)CC3)cc(C)c2c1`, the growth inhibition was -4.81%.
On to `C(#Cc1ccccc1)CN1CCN(c2ccccn2)CC1`, for which the growth inhibition is -2.65%.
Take `CC1CCN(c2nc3c(c(=O)[nH]c(=O)n3C)n2CCCc2ccccc2)CC1`: the growth inhibition is -41.8%.
For the compound `CCOc1ccc(-c2nc(CSCC(=O)N3CCN(c4cccc(OC)c4)CC3)c(C)o2)cc1`, the growth inhibition was 19.7%.
For the compound `CCOC(=O)c1ccccc1NC1c2ccccc2C(=O)N1c1ccc(C)cn1` (centres undefined), the growth inhibition was 6.58%.
Consider `COc1ccc(N2CCN(C(=O)CCS(=O)(=O)c3cccc4nsnc34)CC2)cc1`, for which the growth inhibition is -6.57%.
As to `Cc1ccc(-c2nn(-c3ccccc3)cc2C2SCC(=O)N2Cc2ccccc2)o1` (centres undefined), the growth inhibition is -9.89%.
Turning to `CCC(Sc1nc2c(cnn2-c2ccccc2)c(=O)[nH]1)C(=O)OC` (centres undefined), the growth inhibition is -17.4%.
For `COc1ccc(-c2nc(CS(=O)CC(=O)NCc3ccc4c(c3)OCO4)c(C)o2)cc1` (centres undefined), the growth inhibition is 14.1%.
Regarding `COc1cccc(CSc2nc3sc(C)c(C)c3c(=O)n2Cc2ccco2)c1`, the growth inhibition is 2.66%.
For the compound `Cc1noc(/C=C/NCc2cccnc2)c1S(=O)(=O)N(C)CC(=O)N1CCc2ccccc21`, the growth inhibition is -7.69%.
Consider `COc1ccccc1N1CCN(C(=O)c2cc3c(-c4ccc(Cl)cc4)nn(C)c3s2)CC1`, for which the growth inhibition was 13.8%.
Consider `O=C(O)c1ccc(CSc2nnc(COc3ccc(Cl)cc3Cl)o2)cc1`, for which the growth inhibition is 20.2%.
Take `N#CCCN1CCN(C(=S)c2ccc(-c3cccc(Cl)c3)o2)CC1`: the growth inhibition was 22.7%.
Consider `Oc1ccccc1C(=S)N1CCCCC1`, for which the growth inhibition was 23.6%.
For the compound `Cc1ccc(-c2nc(CS(=O)CC(=O)NCc3ccc(Cl)cc3)c(C)o2)cc1` (centres undefined), the growth inhibition was -4.35%.
With `COc1ccc(-c2noc(-c3cc(C)cc(C)c3)n2)cc1OC`, the growth inhibition is -30.9%.
With `Cc1ccc(C)c(C(=O)Nc2c(C(N)=O)oc3ccccc23)c1`, the growth inhibition was -1.59%.
With `Clc1ccccc1-c1nnc2sc(-c3ccncc3)nn12`, the growth inhibition is 19.3%.

These data come from PubChem BioAssay.
